Measured values: PubChem BioAssay AID504382 (The Scripps Research Institute Molecular Screening Center, 2011)
Among all 2,500 compounds or so, about 460 (18%) were called active.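 How the source made its calls: active means mean activation above a cutoff of low control average plus 3 SD from the earlier screen (cut at about 12% in these data); inactive means the rest.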 Not all results are given here.

Test: IANBD-channel fluorescence artefacts in buffer – biochemical, artefact control for cardiac RTF calcium sensitizer project, confirmation (AID 504382)
Settings: IANBD fluorescence interference counterscreen, EC20 Ca2+, at 7.2 µM, active compounds read high, scaled: EC20 calcium 0, EC100 calcium 100
Outline: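 Medium: MOPS/KCl/MgCl2/EGTA/NTA/DTT buffer, pH 7.2 | Reagent: EC20 calcium, 0.472 mM | Compound dosing: 7.2 µM single dose | Times: 15 min compound exposure at 25 °C | Signal: Fluorescence, 480/540 nm | Measure: Interference relative to controls | Repeats: Triplicate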

| Structure (SMILES) | fluorescence artifact activation |
| --- | --- |
| Nc1ccc2nc3c(=O)[nH]c(=S)[nH]c3nc2c1 | 6.07% (inactive) |
| O=C(O)C1CC(O)CN1C(=O)c1ccco1 (stereo unspecified) | 0.06% (inactive) |
| O=C(Nc1ccc(Br)cc1)c1ccc(Br)c(S(=O)(=O)Nc2cccnc2)c1 | 4.66% (inactive) |
| Cc1csc(NS(=O)(=O)c2cccc([N+](=O)[O-])c2)n1 | 0.08% (inactive) |
| CN(C)c1ccc(/C=C/C(=O)c2ccc(O)cc2)cc1 | -0.03% (inactive) |
| Cn1c(=O)cc(N)n(Cc2ccccc2)c1=O | 14.3% (active) |
| CN(C)S(=O)(=O)c1ccc(C(=O)Oc2cc(=O)[nH]c3ccccc23)cc1 | 0.2% (inactive) |
| NC(=O)c1cc2ccc(O)cc2oc1=NCc1ccccc1 | 0.04% (inactive) |
| Cc1cc(C)c(C(N)=O)c(Nc2ccc(F)cc2)n1 | 0.09% (inactive) |
| CCOC(=O)Cn1nc2sc3ccccc3n2c(=O)c1=O | -0.05% (inactive) |
| N#Cc1cccc(NC(=S)Nc2ccccc2)c1 | 0.03% (inactive) |
| COc1ccc(C(=O)c2sc3nc(C)cc(-c4cccs4)c3c2N)cc1OC | 0.66% (inactive) |
| N#Cc1c(N)oc(-c2ccccc2)c1-c1ccccc1 | 4.93% (inactive) |
| O=C(NC1CCCCC1)c1cc2nc3c(c(C(F)(F)F)n2n1)CCCC3 | 7.01% (inactive) |
| COc1ccc(Nc2cccc3ccccc23)cc1 | 53.2% (active) |
| NC(=O)C1CCN(C(=O)c2ccc(-c3ccccc3)cc2)CC1 | 4.63% (inactive) |
| COc1ccc2nc3ccccc3[n+]([O-])c2c1 | 2.24% (inactive) |
| COc1cc(/C=C/C(O)=C/C(=O)/C=C/c2ccc(O)cc2)ccc1O | 0.51% (inactive) |
| CC(=O)Nc1ccccc1C(=O)C(=O)Nc1ccc(F)c(Cl)c1 | 0.02% (inactive) |

| Structure (SMILES) | fluorescence artifact activation |
| --- | --- |
| O=C(Nc1cc2c(cc1Br)OCCCO2)c1cccnc1 | -0.06% (inactive) |
| CCN1C(=O)c2cccc3c(N)ccc(c23)C1=O | 0.02% (inactive) |
| COc1ccccc1N1CCN(C(=O)c2cn(-c3ccccc3)nc2-c2cccnc2)CC1 | 0.33% (inactive) |
| CC(=O)Oc1ccc2c(c1)Oc1cc(OC(C)=O)ccc1C21OC(=O)c2ccccc21 | 13.6% (active) |
| COc1ccc(NC(=O)CSc2ccc3c4c(cccc24)C(=O)c2ccccc2-3)cc1 | 0.08% (inactive) |
| Nc1ccc2c(O)cc(S(=O)(=O)O)cc2c1 | 0.19% (inactive) |
| CCCn1c(=N)n(CC(O)c2ccco2)c2ccccc21 (stereo unspecified) | 0.03% (inactive) |
| Cc1ccc(CNc2cccnc2)cc1 | 0.43% (inactive) |
| Cc1cc2nc3c(=O)n(C4CCCCC4)c(=O)[nH]c3nc2cc1N | 9.65% (inactive) |
| Cc1ncc(CO)c2cc(-c3nnc(Nc4ccc5c(c4)OCO5)s3)c(=O)oc12 | 23.2% (active) |
| CCOCCCNc1ccc(-c2ccccc2)nn1 | 1.31% (inactive) |
| N#C/C(=C/c1ccc(N2CCCCCC2)o1)c1cccc(F)c1 | 33.8% (active) |
| COC(=O)[C@@]1(Cc2ccc(OC)cc2)[C@@H]2C(=CC(=O)[C@H]2CC(=O)C(=O)N2CCCC2)CN1C(=O)c1ccccc1 | 15% (active) |
| O=C(Cc1ccc(Cl)cc1)NNS(=O)(=O)c1ccc([N+](=O)[O-])cc1 | 83% (active) |
| N=c1oc2ccccc2cc1-c1nc(-c2ccccc2)cs1 | 0.03% (inactive) |
| COc1ccc(-c2cc(C3CC3)nc(SCC(=O)c3cccs3)c2C#N)cc1 | 0.1% (inactive) |
| CC(=O)Nc1sc(/C(C#N)=C\c2cccc(Cl)c2)nc1-c1ccc(C)cc1 | 16.5% (active) |
| C=CCn1c(=O)[nH]c2nc3cc(N=CN(C)C)c(C)cc3nc2c1=O | 16.2% (active) |
| C=CCNc1nc2c(c(=O)[nH]c(=O)n2C)n1CCCc1ccccc1 | -0.06% (inactive) |

| Structure (SMILES) | fluorescence artifact activation |
| --- | --- |
| CN1CCN(C(=O)c2cc3ccccc3[nH]2)CC1 | -0.01% (inactive) |
| CCOC(=O)C(C#N)C(c1cccnc1)c1c(C)[nH][nH]c1=O (stereo unspecified) | 0.03% (inactive) |
| Cc1ccc[n+](-c2nc([O-])sc2C=O)c1 | 9.59% (inactive) |
| COc1cc(OC)c(OC)cc1/C=C1/Cc2ccccc2C1=O | -0.02% (inactive) |
| Cc1cc(C)nc(SCCCNCc2ccc(Br)cc2)n1 | -0.01% (inactive) |
| Cc1cccc(NC(=O)Cn2cnc3ccc(S(=O)(=O)N4CCC(C)CC4)cc3c2=O)n1 | 3.57% (inactive) |
| Cc1cc2nc3c(=O)[nH]c(=S)[nH]c3nc2cc1NC(=O)C(F)(F)F | 5.96% (inactive) |
| CC(C)N1CC=C2C(C#N)=C(N)C(C#N)(C#N)C(c3ccccc3)C2C1 (stereo unspecified) | 0.48% (inactive) |
| CS(=O)(=O)N(CC(=O)N/N=C/c1ccco1)c1ccccc1Br | 48.6% (active) |
| Cc1cc(N2C(=O)C(O)=C(C(=O)c3cccs3)C2c2ccc(F)cc2)no1 (stereo unspecified) | 7.29% (inactive) |
| CCN(CC)c1ccc2cc(NC(=O)CCC(=O)O)c(=O)oc2c1 | 0.3% (inactive) |
| O=C(CN1CCc2ccccc2C1)Nc1cc(S(=O)(=O)N2CCOCC2)ccc1N1CCOCC1 | 0.07% (inactive) |
| Cc1ccc(/C=C/C(=O)Nc2cccc3cccnc23)o1 | 4.18% (inactive) |
| CN(C)c1ccc(/C=C2\Oc3ccc(C#Cc4cccc(N)c4)cc3C2=O)cc1 | 0.09% (inactive) |
| Cc1nnc(NC(=O)CS(=O)(=O)Cc2ccccc2)s1 | -0.07% (inactive) |
| O=C1S/C(=C\c2ccc(N3CCOCC3)o2)C(=O)N1Cc1ccc(F)cc1 | -0.07% (inactive) |
| O=C(Cn1cnc2ccccc2c1=O)c1ccc(Br)cc1 | 102% (active) |
| Cc1cc(/C=N/NC(N)=S)c(O)c(/C=N/NC(N)=S)c1 | 181% (active) |
